Holding throughout (assay type): cell-based
Experiment [1] has as its system human larynx carcinoma (HEp2) cells. Put plainly: MTT cytotoxicity assay, HEp2 cells.
Experiment [2] relates to Plasmodium falciparum chloroquine-resistant (W2) strain. Nature of the experiment: Antiplasmodial assay. The gist of the method: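 Asexual erythrocytic-stage P. falciparum W2 was kept in continuous in vitro culture. It was tested by modified semiautomated microdilution for inhibition of [G-3H]hypoxanthine incorporation. Cells were harvested onto glass-fibre filters and counted by liquid scintillation as cpm per well at each drug concentration, expressed as % of untreated controls. IC50 was taken from nonlinear regression of the dose-response curve.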

For experiment [3], the system named is mouse breast cancer (4T1) cells. Put plainly: MTT cytotoxicity assay, 4T1 cells.
The test system of experiment [4] is Plasmodium falciparum chloroquine-sensitive (D6) strain. Put plainly: Antiplasmodial assay. The conditions noted are these: for IC50: Plasmodium falciparum.
The mark [5] stands for this setting: Homo sapiens, HEp-2, 48 h, read-out: IC50 HEp2, HEp2 cells, MTT, 48 h.
Where [6] appears, read: read-out: IC50 HEp2, HEp2 cells, MTT, 48 h.
[7] abbreviates: Mus musculus, 4T1, 48 h, read-out: IC50 4T1, 4T1 cells, MTT, 48 h.
Where [8] appears, read: read-out: IC50 4T1, 4T1 cells, MTT, 48 h.

Usually IC50 stands for the point on the concentration scale where inhibition reaches its midpoint.

Where two headings read alike, the source gives them in different places.

With `CC(=O)O[C@@H]1C[C@H]2C(C)(C)C(=O)C=C[C@]2(C)[C@H]2CC[C@]3(C)C(=CC[C@H]3c3ccoc3)[C@@]21C` [Azadirone (1), azadirone], the IC50 in experiment [1] (setting [5]) was less than 20 µM; in experiment [1] (setting [6]), 12.8 µM; in experiment [2] (W2, read-out: IC50 W2), 29.6 ± 1 µM; in experiment [3] (setting [7]), less than 20 µM; in experiment [3] (setting [8]) it was 14.4 µM; in experiment [4] (D6, read-out: IC50 D6) it was 23.4 ± 0.2 µM.
Consider `CCN(CC)CCCC(C)Nc1ccnc2cc(Cl)ccc12` (stereo not shown) [Chloroquine, reference compound], for which the half-maximal inhibitory concentration (IC50) in experiment [2] (W2, read-out: IC50 W2 (chloroquine)) worked out at 0.108 µM; in experiment [4] (D6, read-out: IC50 D6 (chloroquine)), 0.0077 µM. In experiment [4] (Table 1), the “SI: selectivity index [IC50 vero/IC50 (D6)]” value amounted to 5701.
For `CC(=O)O[C@H]1C[C@@H]2[C@@]3(C)CCC(=O)C(C)(C)[C@@H]3C[C@@H](O)[C@@]2(C)C2=CC[C@@H](c3ccoc3)[C@@]21C` [Mzikonone (3), mzikonone], the half-maximal inhibitory concentration (IC50) in experiment [1] (setting [5]) stood at 59.3 ± 1 µM; in experiment [2] (W2, read-out: IC50 W2), 40.5 ± 3.7 µM; in experiment [3] (setting [7]), 38.8 ± 0.4 µM; in experiment [4] (D6, read-out: IC50 D6) it was 36.6 ± 0.8 µM.
As for `C[C@H](C[C@@H](O)[C@@H]1OC1(C)C)[C@@H]1CC[C@]2(C)C3=CC[C@H]4C(C)(C)C(=O)CC[C@]4(C)[C@H]3CC[C@@]12C` [Niloticin (8), niloticin], the IC50 in experiment [1] (setting [6]) was 6.9 ± 0.6 µM; in experiment [1] (read-out: IC50 HEp2, HEp2 cells, MTT, 48 h, listed as niloticin (8)), less than 20 µM; in experiment [2] (W2, read-out: IC50 W2), 77 ± 5.7 µM; in experiment [3] (setting [7]), less than 20 µM; in experiment [3] (setting [8]), 14.5 ± 0.5 µM; in experiment [4] (D6, read-out: IC50 D6), 48.2 ± 2.3 µM.
